# Values joined by “and” are separate entries in the source; they are usually repeats but may differ in a detail not shown here. Equal values may be shown once. Read-outs that look alike come from different tables or passages of the source.
# Key:
# [1] = Population pharmacokinetic analysis of CC‐292; type: in vivo, human
# In short: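 Data came from healthy volunteers (50, 100 or 200 mg or placebo orally QD for 7 days; intensive sampling predose to 24 h on days 1 and 7, troughs on days 3–6) and patients (sparse cycle 1–3 samples). Plasma was assayed by LC-MS/MS (LLOQ ≤0.5 ng/mL, labeled internal standard). The NONMEM FOCE-I 2-compartment model with first-order absorption and lag used ln-transformed data and separate residual error per population. There were 1000 bootstrap runs with 5th–95th percentile CIs.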
# [2] = system: CLL/SLL; assay: Best overall response in CLL/SLL subjects, phase 1b study AVL‐292‐003; type: in vivo, human
# [3] = system: CLL/SLL; assay: Exposure‐response analysis; type: in vivo, human
# In short: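 In relapsed/refractory CLL/SLL patients from the phase 1b study, log-transformed steady-state AUC came from noncompartmental analysis. ORR (CR, CRi or PR; updated iwCLL criteria) was modeled as responder vs nonresponder by logistic regression, first univariate, then multivariate with stepwise forward/backward covariate selection. Covariates were age, BSA, sex, race, QD vs BID regimen, CLcr, bilirubin, albumin, ALT and AST.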
# [4] = system: CLL/SLL; assay: Threshold analysis; type: in vivo, human; conditions: threshold 300 ng/mL
# [5] = monkeys; ref data on file; cited from earlier work
# [6] = rats; ref data on file; cited from earlier work
# [7] = rats; ref data on file; cited from earlier work; remark: listed apart in the source
# [8] = system: CYP3A4; conditions: ref data on file; cited from earlier work
# [9] = system: CYP1A2; conditions: ref data on file; cited from earlier work
# [10] = based on final population PK parameters
structure (smiles),measurement,setting,value
C=CC(=O)Nc1cccc(Nc2nc(Nc3ccc(OCCOC)cc3)ncc2F)c1 [CC‐292],interindividual variability for V2/F,[1]; base model,88%
same,distribution rate,[1]; [10],0.11 h⁻¹
same,elimination rate,[1]; [10],0.85 h⁻¹
same,"Alag1, Bootstrap Estimate (95%CI)",[1]; bootstrap N = 1000,0.428 (0.414‐0.439) h
same,"CL/F, Bootstrap Estimate (95%CI)",[1]; bootstrap N = 1000,131.9 (109.0‐166.6) L/h
same,"Effect of age on V2/F, Bootstrap Estimate (95%CI)",[1]; bootstrap N = 1000,0.946 (0.592‐1.355)
same,"Interindividual variability ωV2/F: ωCL/F, Bootstrap Estimate (95%CI)",[1]; bootstrap N = 1000,0.321 (0.198‐0.461)
same,"Interindividual variability ω^2 CL/F, Bootstrap Estimate (95%CI)",[1]; bootstrap N = 1000,0.306 (0.202‐0.454)
same,"Interindividual variability ω^2 V2/F, Bootstrap Estimate (95%CI)",[1]; bootstrap N = 1000,0.750 (0.526‐1.010)
same,"Q/F, Bootstrap Estimate (95%CI)",[1]; bootstrap N = 1000,18.4 (15.3‐21.7) L/h
same,"V2/F, Bootstrap Estimate (95%CI)",[1]; bootstrap N = 1000,156.4 (130.2‐187.8) L
same,"V3/F, Bootstrap Estimate (95%CI)",[1]; bootstrap N = 1000,71.7 (61.4‐83.5) L
same,"ka, Bootstrap Estimate (95%CI)",[1]; bootstrap N = 1000,0.97 (0.86‐1.11) h^−1
same,"Residual variability HNP, Bootstrap Estimate (95%CI)","[1]; bootstrap N = 1000, healthy normal study subjects",0.230 (0.180‐0.288)
same,"Residual variability Patients, Bootstrap Estimate (95%CI)","[1]; bootstrap N = 1000, patients",0.654 (0.537‐0.708)
same,Vd/F,"[1]; both, human, plasma, oral",158 L
same,clearance,"[1]; both, human, plasma, oral",2230 mL/min
same,interindividual variability for V2/F,[1]; final model (age included),86%
same,"Alag1, absorption lag time, Estimate",[1]; final population PK model,0.427 h
same,"Interindividual variability ωV2/F: ωCL/F, Estimate",[1]; final population PK model,0.328
same,"Interindividual variability ω^2 CL/F, Estimate",[1]; final population PK model,0.317
same,"Interindividual variability ω^2 V2/F, Estimate",[1]; final population PK model,0.755
same,lower CL/F in female subjects compared to male subjects,[1]; final population PK model,26%
same,"Residual variability HNP, Estimate","[1]; final population PK model, healthy normal study subjects",0.234
same,"ka, first‐order absorption rate constant, Estimate","[1]; final population PK model, oral, healthy subjects and patients",0.97 h⁻¹ and 0.974 h⁻¹
same,"Residual variability Patients, Estimate","[1]; final population PK model, patients",0.659
same,"Effect of age on V2/F, Estimate","[1]; final population PK model, power exponent",0.946
same,"CL/F, apparent clearance, Estimate","[1]; final population PK model, typical value for male subjects",134 L/h and 134.0 L/h
same,CL/F relative to Q/F (Q/F lower than CL/F),[1]; in vivo,7.2 fold and ~7 fold
same,differences in drug exposures between female and male subjects,[1]; in vivo,below 26%
same,Best overall response: Complete response,[2]; 125 mg QD,0 n (%)
same,Best overall response: Partial response,[2]; 125 mg QD,1 (33.3) n (%)
same,Best overall response: Progression disease,[2]; 125 mg QD,0 n (%)
same,Best overall response: Stable disease,[2]; 125 mg QD,2 (66.7) n (%)
same,Overall response rate,[2]; 125 mg QD,1 (33.3) n (%)
same,Best overall response: Complete response,[2]; 250 mg QD,0 n (%)
same,Best overall response: Partial response,[2]; 250 mg QD,0 n (%)
same,Best overall response: Progression disease,[2]; 250 mg QD,0 n (%)
same,Best overall response: Stable disease,[2]; 250 mg QD,1 (100) n (%)
same,Overall response rate,[2]; 250 mg QD,0 n (%)
same,Best overall response: Complete response,[2]; 375 mg BID,0 n (%)
same,Best overall response: Partial response,[2]; 375 mg BID,4 (66.7) n (%)
same,Best overall response: Progression disease,[2]; 375 mg BID,0 n (%)
same,Best overall response: Stable disease,[2]; 375 mg BID,2 (33.3) n (%)
same,Overall response rate,[2]; 375 mg BID,4 (66.7) n (%)
same,Best overall response: Complete response,[2]; 400 mg QD,0 n (%)
same,Best overall response: Partial response,[2]; 400 mg QD,1 (25.0) n (%)
same,Best overall response: Progression disease,[2]; 400 mg QD,0 n (%)
same,Best overall response: Stable disease,[2]; 400 mg QD,3 (75.0) n (%)
same,Overall response rate,[2]; 400 mg QD,1 (25.0) n (%)
same,Best overall response: Complete response,[2]; 500 mg BID,0 n (%)
same,Best overall response: Partial response,[2]; 500 mg BID,19 (61.3) n (%)
same,Best overall response: Progression disease,[2]; 500 mg BID,0 n (%)
same,Best overall response: Stable disease,[2]; 500 mg BID,12 (38.7) n (%)
same,Overall response rate,[2]; 500 mg BID,19 (61.3) n (%)
same,Best overall response: Complete response,[2]; 625 mg QD,0 n (%)
same,Best overall response: Partial response,[2]; 625 mg QD,0 n (%)
same,Best overall response: Progression disease,[2]; 625 mg QD,0 n (%)
same,Best overall response: Stable disease,[2]; 625 mg QD,1 (100) n (%)
same,Overall response rate,[2]; 625 mg QD,0 n (%)
same,Best overall response: Complete response,[2]; 750 mg QD,0 n (%)
same,Best overall response: Partial response,[2]; 750 mg QD,12 (41.4) n (%)
same,Best overall response: Progression disease,[2]; 750 mg QD,1 (3.4) n (%)
same,Best overall response: Stable disease,[2]; 750 mg QD,16 (55.2) n (%)
same,Overall response rate,[2]; 750 mg QD,12 (41.4) n (%)
same,Best overall response: Complete response,[2]; 1000 mg QD,0 n (%)
same,Best overall response: Partial response,[2]; 1000 mg QD,4 (57.1) n (%)
same,Best overall response: Progression disease,[2]; 1000 mg QD,0 n (%)
same,Best overall response: Stable disease,[2]; 1000 mg QD,3 (42.9) n (%)
same,Overall response rate,[2]; 1000 mg QD,4 (57.1) n (%)
same,Best overall response: Complete response,"[2]; Total, all cohorts",0 n (%)
same,Best overall response: Partial response,"[2]; Total, all cohorts",41 (50.0) n (%)
same,Best overall response: Progression disease,"[2]; Total, all cohorts",1 (1.2) n (%)
same,Best overall response: Stable disease,"[2]; Total, all cohorts",40 (48.8) n (%)
same,Overall response rate,"[2]; Total, all cohorts",41 (50.0) n (%)
same,mean ORR,[3]; first quartile of average AUC,35%
same,mean ORR,[3]; fourth quartile of average AUC,50.2%
same,duration/coverage at and above the threshold concentration,[4]; 375 mg BID,~10.4 h
same,duration/coverage at and above the threshold concentration,[4]; 750 mg QD,6.6 h
same,extent of bioavailability,[5],11%
same,extent of bioavailability,[6],57%
same,CC‐292–derived radioactivity excreted in the bile,[7],~79 % of the dose
same,metabolism by CYP3A4,[8],extensively metabolized
same,metabolism by CYP1A2,[9],extensively metabolized

# Reference: publication PMC5599992 (Journal of Clinical Pharmacology, 2017)
